Data published in ChEMBL document CHEMBL1629691, “Intrapulmonary pharmacokinetics and pharmacodynamics of micafungin in adult lung transplant patients” (Antimicrob Agents Chemother, 2010).
Numbered stars: 1 amine (or outer) side, 2 acyl side, 3 side chain; on linkers, the order of the positions; unused ones are H or OH. Bridge positions count the residues as written; N and C are the ends. Square brackets hold non-standard residues; d marks the D form. Peptide text beside a SMILES is read from it. * marks the point of attachment. hTyr(3S-OH,4S-OH,3'-OSO3H) = N[C@H](C(=O)O)[C@H](O)[C@@H](O)c1ccc(O)c(OS(=O)(=O)O)c1; Orn(4R-OH,5R-OH) = O=C([C@H](C[C@@H](O)[C@@H](O)N[*:3])N[*:1])[*:2]; Pro(3S-OH,4S-Me) = C[C@H]1CN[C@H](C(=O)O)[C@H]1O; X1 = CCCCCOc1ccc(-c2cc(-c3ccc(C(=O)*)cc3)no2)cc1; Gln(3R-OH) = NC(=O)C[C@@H](O)[C@H](N)C(=O)O; Hyp = O=C(O)[C@@H]1C[C@@H](O)CN1

How the values were obtained:
[1] = Drug level in lung transplant recipient invasive aspergillosis patient epithelial lining fluid at 150 mg, iv QD for 4 consecutive days measured after 18 hrs post last dose by HPLC; assay type: ADME, organism-based; conditions: human, read-out: Drug uptake
In short: (§1)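 150-mg IV micafungin, then bronchoscopy with BAL (20-ml saline aliquots) at the stated time after the dose. Blood was drawn in heparin at the same time. The BAL fluid was spun at 400 × g for 5 min at 4°C; supernatant and cell pellet were frozen at −80°C. Micafungin was measured by solid-phase extraction and C8 HPLC with UV detection at 271.5 nm, using anidulafungin as internal standard.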

[2] = Ratio of drug level in alveolar cell to plasma of lung transplant recipient invasive aspergillosis patient at 150 mg, iv QD for 4 consecutive days measured after 24 hrs post last dose; assay type: ADME, organism-based, Pneumocyte; conditions: human, alveolar cells / plasma
[3] = Ratio of drug level in epithelial lining fluid to plasma in lung transplant recipient invasive aspergillosis patient at 150 mg, iv QD for 4 consecutive days measured after 18 hrs post last dose; assay type: ADME, organism-based; conditions: human
Homo sapiens [4] = experiment: Hepatotoxicity in lung transplant recipient invasive aspergillosis patient assessed as serum creatinine level at 150 mg, iv QD for 4 consecutive days measured post last dose; assay type: toxicity, organism-based; conditions: in vivo
In short: (§2)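 Serum creatinine, AST, ALT and total bilirubin were recorded from routine clinical laboratory tests before enrolment and again after BAL, at a mean of 10.7 days after infusion.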

[5] = Drug level in lung transplant recipient invasive aspergillosis patient plasma at 150 mg, iv QD for 4 consecutive days measured after 3 hrs post last dose by HPLC; assay type: ADME, organism-based; conditions: human, read-out: Drug uptake; in short: as §1
[6] = Ratio of drug level in epithelial lining fluid to plasma in lung transplant recipient invasive aspergillosis patient at 150 mg, iv measured after 5 hrs post last dose; conditions: human
[7] = Ratio of drug level in alveolar cell to plasma of lung transplant recipient invasive aspergillosis patient at 150 mg, iv single dose measured after 5 hrs post dose; conditions: human, alveolar cells / plasma
[8] = Ratio of Cmax in lung transplant recipient invasive aspergillosis patient epithelial lining fluid to MIC90 for Aspergillus fumigatus; assay type: functional
[9] = Ratio of total Cmax to MIC90 in lung transplant recipient invasive aspergillosis patient infected with Aspergillus fumigatus; assay type: functional
[10] = Drug level in lung transplant recipient invasive aspergillosis patient plasma at 150 mg, iv measured after 5 hrs post last dose by HPLC; conditions: human, read-out: Drug uptake
[11] = Clearance in lung transplant recipient invasive aspergillosis patient at 150 mg, iv QD for 4 consecutive days by HPLC; assay type: ADME, organism-based; conditions: human, in vivo
[12] = AUC (0 to 24 hrs) in alveolar cell of lung transplant recipient invasive aspergillosis patient plasma at 150 mg, iv administered as single dose; assay type: ADME, organism-based, Pneumocyte; parameters: time < 24 hr, dose 150 mg, route intravenous; conditions: human, alveolar cells
In short: (§3)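 Single 150-mg IV dose in adult lung transplant recipients. Plasma, ELF (epithelial lining fluid) and alveolar cell concentrations were measured by HPLC at the time of bronchoscopy. AUC0-24 came from a population model: a linear four-compartment model fit to all compartments, with the plasma two-compartment model used for the plasma profile.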

[13] = AUC (0 to 24 hrs) in lung transplant recipient invasive aspergillosis patient plasma at 150 mg, iv administered as single dose; assay type: ADME, organism-based; parameters: dose 150 mg, time < 24 hr, route intravenous; conditions: human; in short: as §3
[14] = Ratio of fCmax in lung transplant recipient invasive aspergillosis patient plasma to MIC90 for Aspergillus fumigatus; assay type: functional
[15] = Ratio of drug level in epithelial lining fluid to plasma in lung transplant recipient invasive aspergillosis patient at 150 mg, iv QD for 4 consecutive days measured after 8 hrs post last dose; assay type: ADME, organism-based; conditions: human
[16] = Cmax in alveolar cells of lung transplant recipient invasive aspergillosis patient at 150 mg, iv QD for 4 consecutive days by HPLC; assay type: ADME, organism-based, Pneumocyte; parameters: dose 150 mg, route intravenous; conditions: human
In short: (§4)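 150-mg IV dose; BAL at 3, 5, 8, 18 or 24 h after the dose, about 4 subjects per time group. Plasma, ELF and alveolar cell drug was measured by reversed-phase HPLC with UV detection. Values were averaged per time point. Cmax is the highest mean over the five groups; Tmax is the mean dose-to-BAL time of that group.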

[17] = Drug level in alveolar cells of lung transplant recipient invasive aspergillosis patient at 150 mg, iv QD for 4 consecutive days measured after 3 hrs post last dose by HPLC; assay type: ADME, organism-based, Pneumocyte; conditions: human, read-out: Drug uptake; in short: as §1
[18] = Drug level in epithelial lining fluid of lung transplant recipient invasive aspergillosis patient at 150 mg, iv single dose measured after 5 hrs post dose by HPLC; conditions: human, read-out: Drug uptake
[19] = Drug level in lung transplant recipient invasive aspergillosis patient plasma at 150 mg, iv QD for 4 consecutive days measured after 5 hrs post last dose by HPLC; assay type: ADME, organism-based; conditions: human, read-out: Drug uptake; in short: as §1
[20] = Ratio of drug level in alveolar cell to plasma of lung transplant recipient invasive aspergillosis patient at 150 mg, iv QD for 4 consecutive days measured after 18 hrs post last dose; assay type: ADME, organism-based, Pneumocyte; conditions: human, alveolar cells / plasma
[21] = Drug level in alveolar cells of lung transplant recipient invasive aspergillosis patient at 150 mg, iv single dose measured after 5 hrs post dose by HPLC; conditions: human, read-out: Drug uptake
Homo sapiens [22] = experiment: Hepatotoxicity in lung transplant recipient invasive aspergillosis patient assessed as serum AST level at 150 mg, iv QD for 4 consecutive days measured post last dose; assay type: toxicity, organism-based; conditions: in vivo; in short: as §2
[23] = Drug level in alveolar cells of lung transplant recipient invasive aspergillosis patient at 150 mg, iv QD for 4 consecutive days measured after 5 hrs post last dose by HPLC; assay type: ADME, organism-based, Pneumocyte; conditions: human, read-out: Drug uptake; in short: as §1
[24] = Tmax in lung transplant recipient invasive aspergillosis patient plasma at 150 mg, iv QD for 4 consecutive days by HPLC; assay type: ADME, organism-based; conditions: human; in short: as §4
[25] = Ratio of Cmax in lung transplant recipient invasive aspergillosis patient alveolar cell to MIC90 for Aspergillus fumigatus; assay type: functional, Pneumocyte
[26] = Tmax in epithelial lining fluid of lung transplant recipient invasive aspergillosis patient at 150 mg, iv QD for 4 consecutive days by HPLC; assay type: ADME, organism-based; conditions: human; in short: as §4

## CCCCCOc1ccc(-c2cc(-c3ccc(C(=O)N[C@H]4C[C@@H](O)[C@@H](O)NC(=O)[C@@H]5[C@@H](O)[C@@H](C)CN5C(=O)[C@H]([C@H](O)CC(N)=O)NC(=O)[C@H]([C@H](O)[C@@H](O)c5ccc(O)c(OS(=O)(=O)O)c5)NC(=O)[C@@H]5C[C@@H](O)CN5C(=O)[C@H]([C@@H](C)O)NC4=O)cc3)no2)cc1 [MICAFUNGIN] (X1-[Orn(4R-OH,5R-OH)]T[Hyp][hTyr(3S-OH,4S-OH,3'-OSO3H)][Gln(3R-OH)][Pro(3S-OH,4S-Me)]; lactam 1-C)
[1]
  concentration at 18 h: 80 ng/mL
[2]
  Kp at 24 h: 6.22
[3]
  Kp at 18 h: 0.04
Homo sapiens [4]
  Activity: 1.11 mg/dL
[5]
  concentration at 3 h: 4930 ng/mL
[6]
  Kp at 5 h: 0.15
[7]
  Kp at 5 h: 0.61
[8]
  Ratio: 88.5
[9]
  Ratio: 316
[10]
  concentration at 5 h: 4810 ng/mL
[11]
  clearance: 21.8 mL/min
[12]
  AUC(0-t) at 24 h: 208 µg·h/mL
[13]
  AUC(0-t) at 24 h: 79.2 µg·h/mL
[14]
  Ratio: 3.2
[15]
  Kp at 8 h: 0.01
[16]
  Cmax: 17400 ng/mL
[17]
  concentration at 3 h: 7170 ng/mL
[18]
  concentration at 5 h: 710 ng/mL
[19]
  concentration at 5 h: 5380 ng/mL
[20]
  Kp at 18 h: 7.62
[21]
  concentration at 5 h: 2840 ng/mL
Homo sapiens [22]
  Activity: 28.6 IU/L
[23]
  concentration at 5 h: 53300 ng/mL
[24]
  Tmax: 4 h
[25]
  Ratio: 1115
[26]
  Tmax: 24.2 h
